# Experimental data from ChEMBL document CHEMBL4152320, “Discovery and development of novel salicylate synthase (MbtI) furanic inhibitors as antitubercular agents” (Eur J Med Chem, 2018).
# Columns and labels:
# [1] = system: Mycobacterium tuberculosis; experiment: Antimycobacterial activity against Mycobacterium bovis BCG in 7H9 medium; type: functional; details: variant bovis BCG
# Outline: (§1)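 M. bovis BCG MIC determined in liquid medium, comparing iron conditions: cells grown in 7H9/OADC (high iron) versus low-iron chelated Sauton's medium.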
# [2] = system: Mycobacterium tuberculosis; experiment: Antimycobacterial activity against Mycobacterium bovis BCG in low iron containing medium; type: functional; details: variant bovis BCG; outline: as §1
# [3] = system: Mycobacterium tuberculosis; experiment: Ratio of MIC for Mycobacterium bovis BCG in 7H9 medium to MIC for Mycobacterium bovis BCG in low iron containing medium; type: functional, variant bovis BCG
compound,measurement,setting,value
O=C(O)c1ccc(-c2ccc([N+](=O)[O-])cc2)o1,MIC,[1],240 µM
same,MIC,[2],80 µM
same,Ratio,[3],3
